Rad51 HR inh = human RAD51 strand exchange inhibitors, primary screen, biochemical, fluorescence. DNA repair protein RAD51 homolog 1 (Homo sapiens), Q06609. hRad51 DNA strand exchange, fluorescence dequenching. inhibition, % at 10 µM. 200,000 compounds, 0.085% hits;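 active means inhibition above 40% at the single screening dose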;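 further: 0% = DMSO control wells and 100% = blanks with heterologous ssDNA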
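Read-out basis: percent inhibition relative to plate controls and blanks / Assay system: human Rad51 nucleoprotein filaments preassembled on unlabelled ssDNA / Timing: filaments 15 min 37 °C, then compound 30 min / Control set: per-plate controls and blanks / Technique: fluorescence dequenching at 485/520 nm / Compound: 10 µM final, single point / Also added: Fluorescein- and BHQ1-tagged 47-mer duplex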
Arbovirus anti = antivirals against arbovirus infection, primary screen, cell-based, full library, 10K replicate subset | arbovirus infection cell-based antiviral screen | inhibition, % at 10 µM | 200,000 compounds, 0.37% hits | AID 1251, 2008; in the data active means inhibition above about 30%
Wee1 degr inh = Wee1 degradation inhibitors, primary screen, cell-based, HeLa, Wee1K328M-luciferase, luminescence; 220,000 compounds, 1.2% hits; HeLa Luc-Wee1K328M stability; 100% = proteasome inhibitor MG132 effect; reporter increase, % at 5 µM; Wee1-like protein kinase (Homo sapiens), P30291;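 active means activation above the mean of all tested compounds plus 3 SD, set per screening run, cut at about 8.8% in these data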;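 further: cells exposed to compound for 20 h before luminescence read; 0% = DMSO alone and 100% = MG132 at 30 µM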
CHOP inh = inhibitors of CHOP promoter induction, primary screen, cell-based, unfolded protein response, luciferase reporter; CHO-K1 CHOP-promoter luciferase, tunicamycin-induced, 15-18 h; inhibition, % at 10 µM; 220,000 compounds, 3.8% hits; AID 2732, 2010;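 active means compounds that reduced the stress-induced luciferase reporter signal by more than about 70% of percent inhibition, limit read from the data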;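 further: 0% = tunicamycin plus vehicle and 100% = wells without tunicamycin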
PKD1 inh = inhibitors of human PKD1 kinase, biochemical, fluorescence polarization. Serine/threonine-protein kinase D1 (Homo sapiens), Q15139. 200,000 compounds, 0.056% hits. PKD1 kinase fluorescence polarization assay. inhibition, % (no concentration beside the values)
Target sequence (Q15139 whole entry, looked up): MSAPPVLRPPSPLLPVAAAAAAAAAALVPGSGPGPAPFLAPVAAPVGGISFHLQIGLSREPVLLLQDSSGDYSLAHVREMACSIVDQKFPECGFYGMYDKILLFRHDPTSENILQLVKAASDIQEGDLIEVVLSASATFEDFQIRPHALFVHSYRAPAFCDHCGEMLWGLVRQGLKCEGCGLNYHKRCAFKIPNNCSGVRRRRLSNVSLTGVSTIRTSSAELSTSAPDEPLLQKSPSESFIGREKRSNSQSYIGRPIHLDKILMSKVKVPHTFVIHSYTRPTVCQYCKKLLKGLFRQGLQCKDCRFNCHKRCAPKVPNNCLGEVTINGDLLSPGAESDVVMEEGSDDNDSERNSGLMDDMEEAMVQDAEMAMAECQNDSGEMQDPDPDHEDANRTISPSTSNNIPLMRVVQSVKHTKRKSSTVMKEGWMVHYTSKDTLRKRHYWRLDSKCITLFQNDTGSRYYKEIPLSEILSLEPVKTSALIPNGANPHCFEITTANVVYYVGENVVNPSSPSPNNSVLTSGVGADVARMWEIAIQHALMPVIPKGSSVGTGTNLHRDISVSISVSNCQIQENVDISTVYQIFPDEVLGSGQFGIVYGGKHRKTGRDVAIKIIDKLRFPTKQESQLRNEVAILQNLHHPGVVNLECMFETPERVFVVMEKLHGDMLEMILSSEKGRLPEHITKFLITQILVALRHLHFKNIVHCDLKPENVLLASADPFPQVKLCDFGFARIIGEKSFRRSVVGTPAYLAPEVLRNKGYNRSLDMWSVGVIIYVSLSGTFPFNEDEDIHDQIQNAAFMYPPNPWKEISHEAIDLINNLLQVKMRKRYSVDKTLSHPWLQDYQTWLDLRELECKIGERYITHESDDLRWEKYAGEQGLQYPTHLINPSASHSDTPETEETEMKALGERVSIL
L major viab = Leishmania major promastigote growth inhibition, primary screen; Leishmania major promastigotes, resazurin fluorescence viability; inhibition, % at 10 µM; 200,000 compounds, 9% hits; AID 1063, 2008;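 further: promastigotes grown with compound for 44 hours at 28 °C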
An asterisk follows results filed as active; · = not tested or not shown. Rows were chosen to be rich in hits. Some 12% of all compounds tested hit in one or more screens of this group. Unless noted, no stated cut-off is given here; in the data, active means inhibition above about 50%; inactive means the rest.

SMILES	Rad51 HR inh	Arbovirus anti	Wee1 degr inh	CHOP inh	PKD1 inh	L major viab
Cc1nc2ccc(NC(=O)c3ccc(Cl)c(S(=O)(=O)N(C)c4ccccc4)c3)cc2s1	·	-5	-1	55	7	100*
Cc1ccc(OC/C(O)=C(\C#N)c2nc3ccccc3s2)cc1	-3	4	-3	-1	-8	-7
Cc1ccc2nc(NC(=O)C3CCN(S(=O)(=O)c4cccs4)CC3)sc2c1	0	30	-1	48	7	52*
CC1(C)CC2CC(C)(CN2C(=O)NC(=O)c2ccccc2)C1 (stereo unspecified)	-9	-12	1	10	-7	0
O=C(O)c1cccc(-n2cccc2/C=C2/NC(=O)N(c3ccc(Cl)cc3)C2=O)c1	5	32*	-2	-26	-8	-9
CCOC(=O)C1(Cc2ccc(Cl)cc2)CCN(Cc2nccn2CC)CC1	3	8	2	8	-2	79*
O=C(O)/C=C/c1ccc2noc(-c3ccccc3)c2c1	·	11	26*	49	10	0
Cn1c2c(c(=O)n(C)c1=O)C(c1ccccc1Cl)C(C#N)=C(N)O2 (stereo unspecified)	-3	·	1	-8	·	·
c1ccc(N(c2ccccc2)c2nc(N3CCCC3)nc(-n3ccnc3)n2)cc1	·	-12	-4	49	-10	98*
Cc1cccc(C)c1NC(=O)C(NC=O)c1ccc(Cl)cc1 (stereo unspecified)	-9	-2	3	-10	-5	-3
CCOC(=O)C1CCN(Cc2cnc(Oc3ccc(OC)cc3)s2)CC1	2	3	-1	-6	-9	93*
N#Cc1nc(-c2ccc(F)cc2)oc1NCCCn1ccnc1	-16	0	0	-19	5	5
Cc1ccc(C(=O)OCC(=O)Nc2ccccc2)cc1NC(=O)c1ccco1	-4	2	0	1	-8	26
O=C(Cn1cnc2ccccc21)N1CCN(S(=O)(=O)c2ccccc2)CC1	2	6	2	13	-1	0
CNC(=S)N1N=C(c2ccccc2)CC1c1ccccc1Cl (stereo unspecified)	·	-1	2	25	-4	2
CCCn1cnc2cc(NC(=O)c3cccs3)ccc21	·	4	2	1	-5	8
N#Cc1c2c(c(NCCCN3CCOCC3)n3c1nc1ccccc13)CCC2	-3	3	-2	15	-4	63*
O=C(CSc1nnnn1Cc1ccccc1)Nc1ccccc1	-15	·	9.3*	6	·	·
c1ccc(-n2ncc3c(NCCN4CCOCC4)ncnc32)cc1	-1	-4	2	14	-10	34
Cc1cc(C)c(OCCOCCN2CCNCC2)c(C)c1	-7	-9	1	42	2	15
O=C(Nc1ccc(OC(F)F)c(Cl)c1)C(c1ccccc1)c1ccccc1	-3	10	-2	70*	1	11
CC(C)=CCCC(C)CN1CCC(N2CCC(C(=O)NC(C)C)CC2)CC1 (stereo unspecified)	-17	-18	3	-6	13	83*
CS(=O)(=O)N(CC(=O)NCc1ccncc1)C1CCCCC1	·	-2	-3	43	-7	-6
Fc1ccccc1SCc1nnc(-c2ccccc2Br)o1	1	5	2	22	1	6
O=C1/C(=C\c2ccc(O)c(O)c2)N=C2CCCCCN12	-39	·	1	3	·	·
SMILES	Rad51 HR inh	Arbovirus anti	Wee1 degr inh	CHOP inh	PKD1 inh	L major viab
CCOC(=O)N/N=C1\CC(C)CC(C)(C)C1 (stereo unspecified)	-9	0	0	8	4	-3
O=C(Nc1ccc(F)cc1)C1CC(=O)n2c(nc3ccccc32)N1 (stereo unspecified)	-9	3	-1	33	-8	-7
O=C(Nc1sc2c(c1C(=O)O)CCCCC2)c1ccccc1F	34	38*	1	0	5	2
Cc1cc(Cl)cc(Br)c1OCCCCn1cncn1	3	1	0	29	-8	93*
N/C(=N\OC(=O)Oc1ccccc1)c1cccc([N+](=O)[O-])c1	0	3	-1	-3	-15	59*
O=C(CN1CCSCC1)N/N=C/c1cccc(Cl)c1	1	-1	1	-2	1	-10
CCN(CC)CCNC1=NCCn2c1cc1cc(OC)ccc12	-1	-18	-1	17	2	96*
Cc1cccc(N2CCN(C(=S)Nc3ccc4nc5n(c(=O)c4c3)CCCCC5)CC2)c1C	26	-20	-2	18	6	20
O=C(NNC(=S)NC1CCCCC1)c1ccc(Cl)s1	·	38*	-2	-11	-1	17
CCCC(=O)NCCc1c2n(c3ccc(OC)cc13)CCCc1ccccc1-2	·	·	·	-2	·	·
O=C(C(Cc1ccccc1)NS(=O)(=O)c1cccc2cccnc12)N1CCc2ccccc21 (stereo unspecified)	-2	4	-3	45	-1	94*
COc1ccc(C(=O)Oc2cccc3cccnc23)cc1[N+](=O)[O-]	-12	3	1	32	-4	93*
CC(/C=N/NC(=O)c1cc(-c2cccs2)[nH]n1)=C\c1ccccc1	1	-5	-1	91*	3	0
Cc1ccc(NC(=S)NCC(C)C)cc1	-4	6	0	23	-3	78*
CCN(CC)C(=O)c1ccc(S(=O)(=O)N2CCC(c3nc4ccccc4s3)CC2)cc1	0	7	-3	74*	2	-11
CC1CCc2nc(/C(C#N)=C/c3ccncc3)sc2C1 (stereo unspecified)	-4	7	2	3	0	53*
CN(C)c1ccc(/C=N/NC(=S)NCc2ccccc2)cc1	-7	-5	3	48	-8	-4
Cn1cc(Br)c(C(=O)N/N=C/c2cccc(OC3CSC3)c2)n1	·	-2	2	-29	2	5
O=C(Nc1cc(S(=O)(=O)N2CCOCC2)ccc1N1CCCC1)c1ccc2c(c1)S(=O)(=O)c1ccccc1C2=O	·	5	-2	-21	-10	44
c1ccc(-c2cn3nc4c(nc3n2)CCCC4)cc1	-12	-8	-1	64	17	-4
COc1cccc(OCCNC(=O)CSc2ccc(C(F)(F)F)cc2[N+](=O)[O-])c1	5	0	-3	85*	-7	-5
CCCCN1CCc2c([nH]c3ccccc23)C1=O	-5	2	2	24	1	-7
CCC(=O)n1nc(-c2ccccc2)nc1NCc1ccccc1	-2	1	-1	93*	1	-4

Compound activity deposited in PubChem by several laboratories.
